The nature of assay [1]: inhibitors of TNFa-induced NFkB p65 translocation, primary screen, imaging, HUVEC, MLSMR starter and 10KST1 sets (AID 438).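 Also: compound added about 3h40 before a 20 min TNFalpha stimulation.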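 As to inhibition: signal is the nuclear over cytoplasmic p65 intensity ratio per well.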 Particulars: HUVEC TNFa-induced p65 nuclear translocation; cell count: measured here: nuclei count (cytotoxicity indicator), at 2.08 µM; inhibition: at 2 µM, stronger effect = higher value, 0% TNFa-plus-vehicle, 100% no-TNFa wells.
Assay [2] is described as follows: inhibitors of mutant huntingtin aggregation, primary screen, imaging, exon1htt(103Q)mCFP cells, high-content imaging (AID 483;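 active = visual image review flags a hit and inhibition of aggregation exceeds 20%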;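 also: compound exposure lasted 3 days before fixation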;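 as to nuclei count: percent of the per-plate median nuclei count of sample wells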). The settings on record: exon1htt(103Q)mCFP cell line, aggregate imaging, at 2 µM; inhibition of aggregation: stronger effect = higher value; nuclei count: measured here: cell count, toxicity.
Assay [3] is described as follows: inhibitors of E-selectin induction by TNFa, primary screen, imaging, HUVEC, immunofluorescence, MLSMR starter and 10KST1 sets (AID 487;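 active = visually confirmed hit in the image check and inhibition above 20%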;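 as to inhibition: signal is fraction of cell area covered by stained E-selectin grains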;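 as to nuclei count: 100% = median nuclei count of all wells on the same plate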). Particulars: HUVEC TNFalpha-induced E-selectin immunofluorescence imaging, at 2 µM; inhibition: stronger effect = higher value; nuclei count: measured here: cell number, toxicity.
Assay [4] has as its target Voltage-gated potassium channel subunit beta-2 (Rattus norvegicus) (UniProt P62483). Kind of assay: KvBeta enzyme negative modulators, primary screen, biochemical, NADPH fluorescence (AID 622;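 active = fluorescence slope higher than the sample average by over 3 SD, cut at about -0.22 in these data, passing the limit was not always enough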;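 also: slope of raw intensity against log time taken from 70 to 1610 s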). Particulars: recombinant KvBeta, 4-cyanobenzaldehyde reduction, at 10 µM, stronger effect = higher value.
The target is the same in assay [5]. Kind of assay: KvBeta positive modulators, primary screen, biochemical, NADPH fluorescence (AID 623;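 active = NADPH fluorescence slope more negative than the mean of all samples by about 3 SD, 99.7% confidence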;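 also: fluorescence intensity change per second fitted from 20 to 320 s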). The settings on record: Recombinant KvBeta, NADPH fluorescence decrease slope, 10 min; at 10 µM; stronger effect = lower value.
The target in assay [6] is Muscarinic acetylcholine receptor M4 (Homo sapiens) (UniProt P08173). The assay is described as follows: compounds altering M4/GIRK thallium flux, either direction, primary screen, M4 allosteric agonist project, cell-based, HEK293 M4/GIRK, BTC-AM (AID 625;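 active = fluorescence slope after compound addition differing from the mean of all tested samples at 99.7% confidence, mostly higher but some lower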;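 also: thallium influx through GIRK channels coupled to M4 in HEK293 cells with BTC-AM dye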). The settings on record: at 10 µM, actives lie on both sides. In a few lines: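 assay system = HEK293 cells with M4 receptor and GIRK channels | medium = pH 7.3 thallium assay buffer | doses = 10 µM final, single point | timing = cells overnight at 37 °C, BTC-AM loading 1 h, reads 2 min total | signal = BTC-AM fluorescence, 1 Hz kinetic reads | read-out = post-addition slope, 15–24 s, of baseline-normalized fluorescence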
Sequence of Muscarinic acetylcholine receptor M4 (Homo sapiens) (P08173 whole entry, looked up): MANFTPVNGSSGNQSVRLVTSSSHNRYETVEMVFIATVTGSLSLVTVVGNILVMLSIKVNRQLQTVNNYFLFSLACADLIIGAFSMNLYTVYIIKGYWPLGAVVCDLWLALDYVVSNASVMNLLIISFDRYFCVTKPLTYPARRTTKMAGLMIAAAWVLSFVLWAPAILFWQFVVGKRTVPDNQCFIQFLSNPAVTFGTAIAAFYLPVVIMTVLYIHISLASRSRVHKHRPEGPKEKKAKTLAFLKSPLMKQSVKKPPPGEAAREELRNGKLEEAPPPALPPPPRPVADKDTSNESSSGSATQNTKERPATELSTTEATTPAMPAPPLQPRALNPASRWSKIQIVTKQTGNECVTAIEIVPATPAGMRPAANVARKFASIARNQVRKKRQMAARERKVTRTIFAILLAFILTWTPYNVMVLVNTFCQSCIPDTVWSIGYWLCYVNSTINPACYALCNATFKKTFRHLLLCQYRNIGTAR

Assay [7] is described as follows: inhibitors of Sendai virus-induced IRF3 signaling, primary screen, TLR/RLR signaling modifier project, cell-based, Sendai virus stimulus, luciferase, 10K MLSCN set (AID 602276;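 active = inhibition at or above 50% at 10 µM; inactive = inhibition below 50%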;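 also: firefly luciferase from ISG56 promoter only with Renilla not read in this screen; 0% = Sendai virus plus DMSO and 100% = medium plus DMSO without virus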). The settings on record: HEK293 RL24 IRF3 luciferase reporter, at 10 µM, stronger effect = higher value.
Assay [8] is described as follows: inhibitors of poly I:C-induced TLR3 signaling, primary screen, cell-based, poly I:C stimulus, luciferase, 10K MLSCN set (AID 602277;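 active = inhibition of the reporter signal at or above 50%; inactive = inhibition below 50%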). The settings on record: HEK293-TLR3 RL24 IRF3 luciferase reporter, at 10 µM, stronger effect = higher value. Background: In a reporter assay the amount or activity of a reporter protein is the signal.

Calls of active or inactive are those of the source.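 The calls were made as follows, unless noted: active = inhibition above 20% together with a positive visual image hit; inconclusive = visual image hit but inhibition not above 20%; inactive = no visual image hit.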

The record followed here is PubChem BioAssay.

Sequence of Voltage-gated potassium channel subunit beta-2 (Rattus norvegicus) (P62483 whole entry, looked up): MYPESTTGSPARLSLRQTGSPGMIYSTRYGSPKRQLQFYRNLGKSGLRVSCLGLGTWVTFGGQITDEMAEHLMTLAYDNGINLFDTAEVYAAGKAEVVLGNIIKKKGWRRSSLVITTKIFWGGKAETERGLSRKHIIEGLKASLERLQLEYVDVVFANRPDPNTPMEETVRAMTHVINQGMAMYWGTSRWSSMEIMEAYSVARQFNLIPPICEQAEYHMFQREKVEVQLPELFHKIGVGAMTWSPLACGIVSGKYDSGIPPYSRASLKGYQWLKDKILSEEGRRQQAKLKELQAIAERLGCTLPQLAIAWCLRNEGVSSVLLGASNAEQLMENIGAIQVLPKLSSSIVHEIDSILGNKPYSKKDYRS

In the case of `O=C(NC(NC1CCS(=O)(=O)C1)C(=O)c1cccs1)c1ccccc1` (centres undefined), in assay [1], the cell count was 269. Moreover, the inhibition (commonly the relative decrease from the control value, in per cent) in assay [1] was 3.9% (inactive); in assay [3], 12.8% (inactive); in assay [7], 7.41% (inactive); in assay [8], 18.4% (inactive). Further, the inhibition of aggregation in assay [2] was 0.8% (inactive). Also, the results for the nuclei count in assay [2] and in assay [3] were 101% and 96.3%, respectively. In addition, the figures for the fluorescence slope in assay [4] and in assay [6] were -0.572 (inactive) and 0.00591 (inactive), respectively. Also, the NADPH fluorescence slope in assay [5] was -2.1e-05 (inactive).

With `COC(=O)Cn1cc(C(=O)c2cccs2)c2ccccc21`, the cell count in assay [1] was found to be 220. Moreover, the inhibition is -21.4% (inactive) in assay [1], 4.3% (inactive) in assay [3], 14.1% (inactive) in assay [7] and 20.4% (inactive) in assay [8]. The inhibition of aggregation in assay [2] was 8.5% (inactive). The nuclei count in assay [2] came out at 82.9%; in assay [3], 70.5%. The values for the fluorescence slope in assay [4] and in assay [6] were -0.554 (inactive) and 0.00685 (inactive), respectively. Besides, the NADPH fluorescence slope in assay [5] was -3.7e-05 (inactive).

As to `Nn1c(CSc2nc3ccccc3o2)nnc1CSc1nc2ccccc2o1`, the cell count in assay [1] was 449. In addition, the inhibition in assay [1] was -13.4% (inactive); in assay [3], 29.7% (inactive); in assay [7] it was 9.57% (inactive); in assay [8], 17% (inactive). Moreover, the inhibition of aggregation in assay [2] is 24.5% (inactive). Also, the nuclei count in assay [2] was determined as 85.3%; in assay [3], 86%. The fluorescence slope in assay [4] was -0.408 (inactive); in assay [6], 0.00537 (inactive). The NADPH fluorescence slope in assay [5] is 5.7e-05 (inactive).

Consider `O=C(c1cc2ccccc2oc1=O)N1CCSC1c1ccco1` (centres undefined), for which the cell count in assay [1] came out at 310. Further, the inhibition was 5.3% (inactive) in assay [1], -24.5% (inactive) in assay [3], 12.5% (inactive) in assay [7] and 22% (inactive) in assay [8]. The inhibition of aggregation in assay [2] is 3.2% (inactive). The figures for the nuclei count in assay [2] and in assay [3] were 102% and 112%, respectively. Besides, the fluorescence slope in assay [4] is -0.398 (inactive); in assay [6], 0.00556 (inactive). Further, the NADPH fluorescence slope in assay [5] is -9.8e-05 (inactive).

For the compound `CCOCCCNC(=O)C1CCN(C(=O)Nc2ccc(Cl)cc2)CC1`, in assay [1], the cell count is 437. Also, the inhibition in assay [1] is -5% (inactive); in assay [3] it was -40.5% (inactive); in assay [7] it was 10.2% (inactive); in assay [8], 21.5% (inactive). The inhibition of aggregation in assay [2] was -2.7% (inactive). Moreover, the values for the nuclei count in assay [2] and in assay [3] were 106% and 90.7%, respectively. In addition, the fluorescence slope in assay [4] was -0.324 (inactive); in assay [6], 0.00707 (inactive). Besides, the NADPH fluorescence slope in assay [5] was -6.3e-05 (inactive).

Consider `CC1C(O)=C(c2nc3ccccc3[nH]2)C(=N)N1c1ccccc1` (centres undefined), for which the cell count in assay [1] was determined as 331. Further, the inhibition in assay [1] was 2.2% (inactive); in assay [3], -1.7% (inactive); in assay [7] it was -3.95% (inactive); in assay [8], -41% (inactive). Moreover, the inhibition of aggregation in assay [2] was -12.9% (inactive). In addition, the nuclei count in assay [2] amounted to 103%; in assay [3] it was 104%. The fluorescence slope in assay [4] was -0.482 (inactive); in assay [6] it was 0.00621 (inactive). For the same compound, in assay [5], the NADPH fluorescence slope was -2.5e-05 (inactive).

As to `O=C(CN1C(=O)COc2ccccc21)NCCCN1CCc2ccccc2C1`, in assay [1], the cell count worked out at 698. For the same compound, the inhibition in assay [1] was -5.4% (inactive); in assay [3] it was -13.4% (inactive); in assay [7], 11.3% (inactive); in assay [8] it was 33.1% (inactive). Moreover, the inhibition of aggregation in assay [2] is -7.3% (inactive). For the same compound, the nuclei count in assay [2] and in assay [3] was 106% each time. Further, the fluorescence slope in assay [4] was -0.625 (inactive); in assay [6], 0.00746 (inactive). Further, the NADPH fluorescence slope in assay [5] is 1.2e-05 (inactive).

On to `O=C(CSc1nc2ccc(Cl)cc2[nH]1)NCc1ccco1`, for which the cell count in assay [1] came out at 273. The inhibition in assay [1] was 17.8% (inactive); in assay [3], -3.9% (inactive); in assay [7], 17.9% (inactive); in assay [8], 20.8% (inactive). Besides, the inhibition of aggregation in assay [2] is -10.2% (inactive). In addition, the nuclei count in assay [2] and in assay [3] was 109% in each case. Also, the figures for the fluorescence slope in assay [4] and in assay [6] were -0.611 (inactive) and 0.00642 (inactive), respectively. The NADPH fluorescence slope in assay [5] is 1.5e-05 (inactive).

For `CCOC(=O)CN(C)Cc1c[nH]c2ccccc12`, in assay [1], the cell count is 442. Besides, the inhibition was -2.2% (inactive) in assay [1], 17.6% (inactive) in assay [3], 27.3% (inactive) in assay [7] and 36.9% (inactive) in assay [8]. Moreover, in assay [2], the inhibition of aggregation was -15.3% (inactive). Also, the values for the nuclei count in assay [2] and in assay [3] were 93.9% and 78.5%, respectively. For the same compound, the fluorescence slope in assay [4] was -0.426 (inactive); in assay [6] it was 0.00441 (inactive). Besides, the NADPH fluorescence slope in assay [5] was -4.3e-05 (inactive).

`Cc1cc(O)c(C2(C(F)(F)F)NCCNC2=O)cc1C` (centres undefined): the cell count in assay [1] turned out to be 560. The inhibition in assay [1] was 4.7% (inactive); in assay [3], 63.7% (inactive); in assay [7] it was 17.6% (inactive); in assay [8] it was 29.3% (inactive). Moreover, the inhibition of aggregation in assay [2] is 24.3% (inactive). Also, the nuclei count in assay [2] turned out to be 84.5%; in assay [3], 63.2%. Besides, the results for the fluorescence slope in assay [4] and in assay [6] were -0.576 (inactive) and 0.00721 (inactive), respectively. Besides, the NADPH fluorescence slope in assay [5] was 1e-05 (inactive).

Regarding `COc1cc2[nH]c(=O)n(CCCCCC(=O)NCCCN3CCCC3=O)c(=O)c2cc1OC`, the cell count in assay [1] is 703. Besides, the inhibition in assay [1] was -23.7% (inactive); in assay [3], -42.1% (inactive); in assay [7] it was 13.3% (inactive); in assay [8], 22.1% (inactive). In assay [2], the inhibition of aggregation was 3.9% (inactive). The nuclei count in assay [2] was found to be 102%; in assay [3], 124%. Further, the figures for the fluorescence slope in assay [4] and in assay [6] were -0.457 (inactive) and 0.0052 (inactive), respectively. The NADPH fluorescence slope in assay [5] was -7.1e-05 (inactive).

Consider `O=C(Cn1nc(C(F)(F)F)c2c1CCCC2)NCCN1CCOCC1`, for which the cell count in assay [1] came out at 584. Moreover, the inhibition in assay [1] is -6.8% (inactive); in assay [3], -8.6% (inactive); in assay [7], 17.5% (inactive); in assay [8] it was 25.2% (inactive). The inhibition of aggregation in assay [2] was -26.7% (inactive). The nuclei count turned out to be 103% in assay [2] and 93.4% in assay [3]. For the same compound, the fluorescence slope in assay [4] was -0.516 (inactive); in assay [6] it was 0.00274 (inactive). In addition, in assay [5], the NADPH fluorescence slope is -0.00011 (inactive).

`O=S(=O)(NCCc1csc(-c2ccccc2)n1)c1ccc2c(c1)OCCO2`: the cell count in assay [1] amounted to 363. Also, the inhibition in assay [1] is -13.3% (inactive); in assay [3] it was 29.5% (inactive); in assay [7] it was 14.6% (inactive); in assay [8], 9.91% (inactive). In addition, in assay [2], the inhibition of aggregation was 2.9% (inactive). Further, the nuclei count in assay [2] came out at 108%; in assay [3], 76.2%. Besides, the values for the fluorescence slope in assay [4] and in assay [6] were -0.622 (inactive) and 0.00312 (inactive), respectively. The NADPH fluorescence slope in assay [5] was 1e-06 (inactive).

On to `Cc1ccc(-c2cc(C(F)(F)F)n3ncc(C(=O)O)c3n2)cc1`, for which the cell count in assay [1] came out at 412. Besides, the inhibition in assay [1] is 3.1% (inactive); in assay [3] it was -26.7% (inactive); in assay [7], 19.6% (inactive); in assay [8] it was 21.8% (inactive). For the same compound, the inhibition of aggregation in assay [2] was -8.3% (inactive). Also, the nuclei count in assay [2] was found to be 109%; in assay [3] it was 110%. The fluorescence slope is -0.524 (inactive) in assay [4] and 0.00395 (inactive) in assay [6]. The NADPH fluorescence slope in assay [5] is -3.4e-05 (inactive).
